Assay results: ChEMBL document CHEMBL1811759, “Synthesis and topoisomerase I inhibitory activity of a novel diazaindeno[2,1-b]phenanthrene analogue of Lamellarin D” (Bioorg Med Chem, 2011)
Active and inactive are the calls of the source. The calls are words filed in the database; no cut-off is given here.

Assays:
[1] = test system: NCI-H460; assay: Antiproliferative activity against human NCI-H460 cells after 1 hr by coulter counter analysis; assay type: functional, cell-based; conditions: NCI-H460, 1 h
Summary of the method: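 NCI-H460 NSCLC cells in RPMI-1640 + 10% foetal calf serum; log-phase cells seeded in duplicate, drug added 24 h after seeding for 1 h, then counted (Coulter counter) 72 h later. IC50 = concentration giving 50% decrease in cell growth vs untreated control.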

[2] = molecular target: T1, DNA topoisomerase 1 (Homo sapiens) (UniProt P11387); assay: Stimulation of human recombinant DNA topoisomerase 1-mediated 751-bp BamHI-EcoRV fragment of SV40 DNA cleavage at 1 to 50 uM after 30 mins by polyacrylamide gel-electrophoresis
T1 sequence (whole entry): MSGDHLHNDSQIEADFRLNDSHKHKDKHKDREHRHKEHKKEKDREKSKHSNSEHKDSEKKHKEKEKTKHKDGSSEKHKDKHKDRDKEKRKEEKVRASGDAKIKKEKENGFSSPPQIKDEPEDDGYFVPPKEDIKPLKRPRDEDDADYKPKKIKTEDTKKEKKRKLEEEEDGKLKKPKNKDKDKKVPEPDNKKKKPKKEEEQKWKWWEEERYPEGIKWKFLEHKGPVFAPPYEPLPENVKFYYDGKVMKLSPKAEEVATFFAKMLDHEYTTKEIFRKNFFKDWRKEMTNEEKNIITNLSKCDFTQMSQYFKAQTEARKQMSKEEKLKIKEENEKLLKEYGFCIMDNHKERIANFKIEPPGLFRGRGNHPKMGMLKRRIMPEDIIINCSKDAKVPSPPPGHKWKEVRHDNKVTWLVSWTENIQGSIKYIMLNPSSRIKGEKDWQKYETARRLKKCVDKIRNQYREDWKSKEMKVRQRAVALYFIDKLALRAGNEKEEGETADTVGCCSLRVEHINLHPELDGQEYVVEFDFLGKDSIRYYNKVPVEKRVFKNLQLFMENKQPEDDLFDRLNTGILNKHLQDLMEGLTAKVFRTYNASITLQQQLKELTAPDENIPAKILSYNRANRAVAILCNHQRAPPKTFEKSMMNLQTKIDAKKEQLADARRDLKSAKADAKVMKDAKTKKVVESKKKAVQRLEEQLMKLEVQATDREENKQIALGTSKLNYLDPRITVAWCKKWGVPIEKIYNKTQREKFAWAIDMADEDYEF
Summary of the method: (§1)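 Gel-purified 751-bp BamHI–EcoRV SV40 DNA fragment, uniquely 3'-end labeled (10,000 cpm/sample), incubated with full-length human recombinant topoisomerase I in 10 mM Tris–HCl pH 7.6, 150 mM KCl, 5 mM MgCl2, 0.1 mM DTT, 30 min, 37 °C. Stopped with 0.5% SDS plus 0.3 mg/mL proteinase K (45 min, 42 °C); products resolved on denaturing 8% polyacrylamide/TBE gel.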

[3] = test system: NCI-H460; assay: Antiproliferative activity against human NCI-H460 cells after 72 hrs by coulter counter analysis; assay type: functional, cell-based; conditions: NCI-H460, 72 h
Summary of the method: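 NCI-H460 cells grown in RPMI-1640 with 10% foetal calf serum; log-phase cells seeded in duplicate, exposed 24 h post-seeding for 72 h continuously, counted by Coulter counter at end of exposure. IC50 taken as concentration halving cell growth relative to untreated control.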

[4] = molecular target: T1, DNA topoisomerase 1 (Homo sapiens); assay: Stimulation of human recombinant DNA topoisomerase 1-mediated 751-bp BamHI-EcoRV fragment of SV40 DNA cleavage at 100 uM after 30 mins by polyacrylamide gel-electrophoresis; summary of the method: as §1

Row | Activity [2] | Activity [4] | Structure (SMILES) | IC50 [1] [µM] | IC50 [3] [µM]
1 | – | – | Cn1c2ccccc2c2cc3n(c(=O)c21)COc1ccccc1-3 | 118 | –
2 | inactive | – | COc1cc2c3c(-c4ccc(OC(C)C)c(OC)c4)c(-c4ccc(OC(C)C)c(OC)c4)[nH]c(=O)c3n(Cc3ccccc3)c2cc1OCc1ccccc1 | > 150 | –
3 | Active | – | CCc1c2c(nc3ccc(O)cc13)-c1cc3c(c(=O)n1C2)COC(=O)[C@]3(O)CC | – | –
4 | – | – | COc1cc(-c2[nH]c(=O)c3c(c2-c2ccc(O)c(OC)c2)c2ccccc2n3C)ccc1O | 60.8 | –
5 | inactive | – | COc1cc(-c2[nH]c(=O)c3c(c2-c2ccc(O)c(OC)c2)c2cc(OC)c(O)cc2n3Cc2ccccc2)ccc1O | 119 | –
6 | inactive | – | COc1cc(-c2[nH]c(=O)c3[nH]c4cc(O)c(OC)cc4c3c2-c2ccc(O)c(OC)c2)ccc1O | 60.8 | –
7 | – | – | COc1cc(-c2[nH]c(=O)c3c(c2-c2ccc(OC(C)C)c(OC)c2)c2ccccc2n3C)ccc1OC(C)C | 60.8 | –
8 | – | – | CC[C@@]1(O)C(=O)OCc2c1cc1n(c2=O)Cc2cc3c(CN(C)C)c(O)ccc3nc2-1 [TOPOTECAN] | 1.75 | 0.016
9 | – | Active | COc1cc(-c2c3n(c(=O)c4c2c2cc(OC)c(O)cc2n4C)COc2cc(O)c(OC)cc2-3)ccc1O | 4.02 | 0.35
10 | – | – | COc1cc(-c2[nH]c(=O)c3[nH]c4cc(OC)c(O)cc4c3c2-c2ccc(O)c(OC)c2)ccc1O | 60.8 | –

Row | Structure (SMILES) | Activity [2] | Activity [4] | IC50 [1] [µM] | IC50 [3] [µM]
11 | COc1cc(-c2c3c4cc(OC)c(O)cc4oc(=O)c3n3ccc4cc(O)c(OC)cc4c23)ccc1O [LAMELLARIN D] | Active | – | 0.066 | 0.003
